According to ChEMBL document CHEMBL1147076, “Antitumor activity of MLN8054, an orally active small-molecule inhibitor of Aurora A kinase” (Proc Natl Acad Sci U S A, 2007):
Activity calls are given as the source filed them. The rule behind the calls is not given here.

Experiments:
[1] = molecular target: Ephrin type-A receptor 7 (Homo sapiens) (UniProt Q15375); assay: Activity of human EphA7 kinase at 1 uM
Procedure, shortened: (§1)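 Single-point kinase profiling: each kinase in a 226-kinase panel tested with compound at 1 μM and ATP at 10 μM in every assay, run by an external screening service.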

[2] = molecular target: Tyrosine-protein kinase Fes/Fps (Homo sapiens) (UniProt P07332); assay: Activity of human Fes kinase at 1 uM; procedure, shortened: as §1
[3] = molecular target: Fibroblast growth factor receptor 4 (Homo sapiens) (UniProt P22455); assay: Activity of human FGFR4 kinase at 1 uM
[4] = molecular target: Insulin-like growth factor 1 receptor (Homo sapiens) (UniProt P08069); assay: Activity of human IGF1R kinase at 1 uM
[5] = molecular target: Tyrosine-protein kinase JAK3 (Homo sapiens) (UniProt P52333); assay: Activity of human JAK3 kinase at 1 uM
[6] = molecular target: MAP kinase-activated protein kinase 3 (Homo sapiens) (UniProt Q16644); assay: Activity of human MAPKAP-K3 kinase at 1 uM
[7] = molecular target: Serine/threonine-protein kinase NLK (Homo sapiens) (UniProt Q9UBE8); assay: Activity of human NLK kinase at 1 uM
Procedure, shortened: (§2)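 Single-point screen in a 226-kinase panel run by an outside service. Test compound at 1 μM with ATP at 10 μM in every assay. Other assay conditions are not given.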

[8] = molecular target: Serine/threonine-protein kinase PAK 6 (Homo sapiens) (UniProt Q9NQU5); assay: Activity of human PAK6 kinase at 1 uM; procedure, shortened: as §2
[9] = molecular target: PAS domain-containing serine/threonine-protein kinase (Homo sapiens) (UniProt Q96RG2); assay: Activity of human PASK kinase at 1 uM; procedure, shortened: as §1
[10] = molecular target: Phosphorylase b kinase gamma catalytic chain, liver/testis isoform (Homo sapiens) (UniProt P15735); assay: Activity of human PhKgamma2 kinase at 1 uM; procedure, shortened: as §2
[11] = molecular target: Phosphatidylinositol 4,5-bisphosphate 3-kinase catalytic subunit gamma isoform (Homo sapiens) (UniProt P48736); assay: Activity of human PI 3-kinase gamma at 1 uM; procedure, shortened: as §1
[12] = molecular target: Protein kinase C iota type (Homo sapiens) (UniProt P41743); assay: Activity of human PKCiota kinase at 1 uM; procedure, shortened: as §1
[13] = molecular target: Serine/threonine-protein kinase D1 (Homo sapiens) (UniProt Q15139); assay: Activity of human PKCmu kinase at 1 uM; procedure, shortened: as §1
[14] = molecular target: Protein kinase C zeta type (Homo sapiens) (UniProt Q05513); assay: Activity of human PKCzeta kinase at 1 uM; procedure, shortened: as §2
[15] = molecular target: Serine/threonine-protein kinase PLK3 (Homo sapiens) (UniProt Q9H4B4); assay: Activity of human Plk3 kinase at 1 uM
Procedure, shortened: (§3)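 Single-concentration screen across a 226-kinase panel run by an outside provider; test compound at 1 μM with 10 μM ATP in every assay. Other conditions not detailed.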

[16] = molecular target: Proto-oncogene tyrosine-protein kinase receptor Ret (Homo sapiens) (UniProt P07949); assay: Activity of human Ret kinase at 1 uM; procedure, shortened: as §3
[17] = molecular target: Rho-associated protein kinase 1 (Homo sapiens) (UniProt Q13464); assay: Activity of human ROCK1 kinase at 1 uM; procedure, shortened: as §2
[18] = molecular target: Rho-associated protein kinase 2 (Rattus norvegicus) (UniProt Q62868); assay: Activity of rat ROCK2 kinase at 1 uM; procedure, shortened: as §2
[19] = molecular target: Tyrosine-protein kinase receptor TYRO3 (Homo sapiens) (UniProt Q06418); assay: Activity of human Rse kinase at 1 uM; procedure, shortened: as §3
[20] = Plasma concentration in human HCT116 cells xenografted in mouse at 30 mg/kg, po after 8 hrs; type: ADME, organism-based, HCT-116; parameters: dose 30 mg/kg, route oral
[21] = molecular target: Serine/threonine-protein kinase DCLK2 (Homo sapiens) (UniProt Q8N568); assay: Activity of human DCAMKL2 kinase at 1 uM; procedure, shortened: as §1
[22] = molecular target: Serine/threonine-protein kinase 17A (Homo sapiens) (UniProt Q9UEE5); assay: Activity of human DRAK1 kinase at 1 uM; procedure, shortened: as §1
[23] = molecular target: Eukaryotic elongation factor 2 kinase (Homo sapiens) (UniProt O00418); assay: Activity of human eEF-2K kinase at 1 uM; procedure, shortened: as §3
[24] = molecular target: Tyrosine-protein kinase Yes (Homo sapiens) (UniProt P07947); assay: Activity of human Yes kinase at 1 uM; procedure, shortened: as §3
Mus musculus [25] = assay: Toxicity in human HCT116 cells xenografted into athymic nude NCR nu/nu mouse assessed as decrease in neutrophil count at 30 mg/kg, BID after 21 days; type: organism-based, HCT-116; parameters: dose 30 mg/kg; scale not given: the % may be the effect or the level left; details: in vivo, 504 h
Procedure, shortened: (§4)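 Female athymic nude NCR nu/nu mice were given HCT-116 cells (1 × 10^6) s.c. in the right flank. Drug in 10% hydroxypropyl-β-cyclodextrin/5% sodium bicarbonate was given orally (QD or BID) for 21 days. Body weight loss was recorded at the end of treatment, and neutrophil counts were also followed for the BID regimen.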

[26] = molecular target: Serine/threonine-protein kinase BRSK1 (Homo sapiens) (UniProt Q8TDC3); assay: Activity of human BrSK1 kinase at 1 uM
[27] = molecular target: Calcium/calmodulin-dependent protein kinase type II subunit delta (Homo sapiens) (UniProt Q13557); assay: Activity of human CaMK2delta kinase at 1 uM; procedure, shortened: as §1
[28] = molecular target: Cyclin-dependent kinase 2/cyclin E1 (Homo sapiens) (UniProt P24864+P24941); assay: Activity of human CDK2/cyclin E kinase at 1 uM; type: protein-complex assay
Homo sapiens = organism: Homo sapiens; assay: Activity of human CDK5/p25 kinase at 1 uM
PC-3 [29] = assay: Induction of apoptosis in human PC3 cells assessed as PARP cleavage at 1 uM after 48 hrs by Western blot method; type: functional, cell-based
NCI-H460 = assay: Antiproliferative activity against human H460 cells after 96 hrs by BrdU cell proliferation ELISA; type: functional, cell-based; details: NCI-H460, 96 h
Procedure, shortened: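 BrdU incorporation proliferation assay on cultured human tumor lines; IC50 values derived from growth inhibition.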

Mus musculus [30] = assay: Toxicity in human HCT116 cells xenografted into athymic nude NCR nu/nu mouse assessed as decrease in body weight at 30 mg/kg, QD after 21 days; type: organism-based, HCT-116; parameters: dose 30 mg/kg; scale not given: the % may be the effect or the level left; details: in vivo, 504 h; procedure, shortened: as §4
[31] = Inhibition of Abl kinase at 1 uM
[32] = molecular target: Ephrin type-B receptor 1 (Homo sapiens) (UniProt P54762); assay: Inhibition of EphB1 kinase at 1 uM
Procedure, shortened: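 Single-point screen within a 226-kinase panel, with compound at 1 μM and ATP at 10 μM in all assays.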

PC-3 [33] = assay: Cell cycle arrest in human PC3 cells by accumulation at G2/M phase at 4 uM after 24 hrs by flow cytometry relative to control; type: functional
Procedure, shortened: (§5)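 DNA content profiles by flow cytometry of PC-3 prostate tumor cells exposed to drug diluted in DMSO for 24 or 48 h. Phase distribution was compared with DMSO-treated control cells.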

PC-3 [34] = assay: Cell cycle arrest in human PC3 cells by accumulation at >4N phase at 4 uM after 24 hrs by flow cytometry relative to control; type: functional
PC-3 [35] = assay: Cell cycle arrest in human PC3 cells by accumulation at G1 phase at 4 uM after 48 hrs by flow cytometry relative to control; type: functional; procedure, shortened: as §5
[36] = molecular target: Mitogen-activated protein kinase 1 (ERK2) (Mus musculus) (UniProt P63085); assay: Activity of mouse MAPK2 kinase at 1 uM

Insulin-like growth factor 1 receptor (Homo sapiens), sequence (P08069 31-736 limits assumed): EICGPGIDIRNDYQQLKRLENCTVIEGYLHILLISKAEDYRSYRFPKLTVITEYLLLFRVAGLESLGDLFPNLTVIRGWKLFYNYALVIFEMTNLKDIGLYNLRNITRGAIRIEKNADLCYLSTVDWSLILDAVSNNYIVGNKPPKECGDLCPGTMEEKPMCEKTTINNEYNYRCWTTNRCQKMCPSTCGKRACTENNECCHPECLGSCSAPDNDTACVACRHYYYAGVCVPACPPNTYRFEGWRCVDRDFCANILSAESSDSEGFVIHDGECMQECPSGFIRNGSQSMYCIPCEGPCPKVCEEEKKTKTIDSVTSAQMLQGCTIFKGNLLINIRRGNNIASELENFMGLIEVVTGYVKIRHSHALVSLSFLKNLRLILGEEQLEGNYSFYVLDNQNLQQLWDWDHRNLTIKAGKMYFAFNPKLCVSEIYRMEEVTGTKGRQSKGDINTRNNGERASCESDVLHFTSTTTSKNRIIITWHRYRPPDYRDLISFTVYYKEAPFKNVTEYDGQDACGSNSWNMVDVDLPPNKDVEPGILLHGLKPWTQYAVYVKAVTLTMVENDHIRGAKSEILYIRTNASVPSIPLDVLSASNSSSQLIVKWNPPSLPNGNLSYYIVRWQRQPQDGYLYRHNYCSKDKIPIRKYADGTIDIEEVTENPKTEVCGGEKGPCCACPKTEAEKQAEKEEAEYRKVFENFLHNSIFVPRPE
Insulin-like growth factor 1 receptor (Homo sapiens), sequence (P08069 741-1367 limits assumed): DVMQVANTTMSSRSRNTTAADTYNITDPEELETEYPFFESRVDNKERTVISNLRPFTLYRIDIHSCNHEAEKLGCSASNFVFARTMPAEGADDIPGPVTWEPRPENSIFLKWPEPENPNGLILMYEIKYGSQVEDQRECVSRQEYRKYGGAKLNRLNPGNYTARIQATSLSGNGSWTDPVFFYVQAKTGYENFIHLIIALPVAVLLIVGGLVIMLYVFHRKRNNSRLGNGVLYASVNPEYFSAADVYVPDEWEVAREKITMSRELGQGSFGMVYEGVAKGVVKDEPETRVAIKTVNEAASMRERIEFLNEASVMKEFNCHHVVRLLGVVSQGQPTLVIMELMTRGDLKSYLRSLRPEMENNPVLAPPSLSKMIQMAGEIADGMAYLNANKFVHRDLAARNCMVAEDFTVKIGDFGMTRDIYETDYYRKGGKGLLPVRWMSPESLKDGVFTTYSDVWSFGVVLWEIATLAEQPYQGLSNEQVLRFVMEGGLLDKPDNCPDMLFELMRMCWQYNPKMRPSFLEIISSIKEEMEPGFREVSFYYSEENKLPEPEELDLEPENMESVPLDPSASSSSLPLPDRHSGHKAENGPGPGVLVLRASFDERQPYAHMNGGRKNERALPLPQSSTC
Ephrin type-A receptor 7 (Homo sapiens), sequence (Q15375 28-998 limits assumed): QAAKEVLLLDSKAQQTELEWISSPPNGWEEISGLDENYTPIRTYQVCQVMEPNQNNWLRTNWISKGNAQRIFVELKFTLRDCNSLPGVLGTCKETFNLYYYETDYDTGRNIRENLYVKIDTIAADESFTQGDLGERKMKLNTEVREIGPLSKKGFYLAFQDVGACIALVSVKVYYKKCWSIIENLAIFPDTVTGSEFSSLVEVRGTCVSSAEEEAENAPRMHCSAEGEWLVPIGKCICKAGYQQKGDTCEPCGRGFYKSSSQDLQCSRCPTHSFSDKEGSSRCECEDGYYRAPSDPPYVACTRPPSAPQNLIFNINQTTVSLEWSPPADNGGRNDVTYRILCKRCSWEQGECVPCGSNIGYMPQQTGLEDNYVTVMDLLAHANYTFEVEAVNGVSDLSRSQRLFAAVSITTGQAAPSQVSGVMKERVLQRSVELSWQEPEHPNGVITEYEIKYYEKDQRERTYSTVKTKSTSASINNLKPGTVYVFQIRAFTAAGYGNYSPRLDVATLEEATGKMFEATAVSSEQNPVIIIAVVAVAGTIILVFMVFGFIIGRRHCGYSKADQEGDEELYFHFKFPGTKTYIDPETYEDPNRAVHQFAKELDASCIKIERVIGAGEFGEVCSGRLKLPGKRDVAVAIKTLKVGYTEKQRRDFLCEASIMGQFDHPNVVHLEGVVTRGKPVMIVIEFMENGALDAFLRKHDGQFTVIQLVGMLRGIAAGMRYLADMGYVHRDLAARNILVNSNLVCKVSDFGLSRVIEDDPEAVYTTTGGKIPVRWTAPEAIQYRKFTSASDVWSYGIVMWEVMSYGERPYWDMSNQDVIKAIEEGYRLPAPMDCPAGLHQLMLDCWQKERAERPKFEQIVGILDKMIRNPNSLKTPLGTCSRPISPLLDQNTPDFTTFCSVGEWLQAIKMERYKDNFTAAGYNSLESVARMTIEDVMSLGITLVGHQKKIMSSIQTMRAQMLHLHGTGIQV
Proto-oncogene tyrosine-protein kinase receptor Ret (Homo sapiens), sequence (P07949 whole entry): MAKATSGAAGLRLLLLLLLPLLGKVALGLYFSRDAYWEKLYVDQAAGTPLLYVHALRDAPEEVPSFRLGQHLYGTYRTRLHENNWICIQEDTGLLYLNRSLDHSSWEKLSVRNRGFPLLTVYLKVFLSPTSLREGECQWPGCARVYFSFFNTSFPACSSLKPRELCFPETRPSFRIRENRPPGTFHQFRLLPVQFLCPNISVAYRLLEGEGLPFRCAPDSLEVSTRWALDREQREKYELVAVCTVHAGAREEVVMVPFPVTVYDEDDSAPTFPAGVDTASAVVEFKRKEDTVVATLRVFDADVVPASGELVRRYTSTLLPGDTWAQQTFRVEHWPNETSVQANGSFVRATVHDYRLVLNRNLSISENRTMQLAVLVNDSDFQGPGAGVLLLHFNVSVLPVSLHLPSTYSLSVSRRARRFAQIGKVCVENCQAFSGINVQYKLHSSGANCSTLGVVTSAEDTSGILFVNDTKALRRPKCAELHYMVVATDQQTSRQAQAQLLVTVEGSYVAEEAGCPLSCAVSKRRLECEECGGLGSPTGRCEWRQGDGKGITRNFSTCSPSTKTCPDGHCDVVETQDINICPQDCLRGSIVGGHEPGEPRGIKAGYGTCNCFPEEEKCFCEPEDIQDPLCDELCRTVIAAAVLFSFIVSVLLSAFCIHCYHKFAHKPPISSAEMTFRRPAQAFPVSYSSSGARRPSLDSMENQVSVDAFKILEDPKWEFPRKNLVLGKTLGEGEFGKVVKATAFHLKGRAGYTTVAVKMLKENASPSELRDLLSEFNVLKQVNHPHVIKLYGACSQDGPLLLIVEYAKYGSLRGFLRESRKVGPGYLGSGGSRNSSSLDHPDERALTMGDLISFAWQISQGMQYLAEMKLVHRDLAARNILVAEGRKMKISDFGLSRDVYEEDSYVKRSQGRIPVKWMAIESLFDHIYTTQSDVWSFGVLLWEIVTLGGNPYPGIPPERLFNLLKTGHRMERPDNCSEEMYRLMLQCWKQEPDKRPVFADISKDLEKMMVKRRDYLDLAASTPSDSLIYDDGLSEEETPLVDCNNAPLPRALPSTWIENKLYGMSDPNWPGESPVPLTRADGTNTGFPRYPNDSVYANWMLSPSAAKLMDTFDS
Fibroblast growth factor receptor 4 (Homo sapiens), sequence (P22455 22-802 limits assumed): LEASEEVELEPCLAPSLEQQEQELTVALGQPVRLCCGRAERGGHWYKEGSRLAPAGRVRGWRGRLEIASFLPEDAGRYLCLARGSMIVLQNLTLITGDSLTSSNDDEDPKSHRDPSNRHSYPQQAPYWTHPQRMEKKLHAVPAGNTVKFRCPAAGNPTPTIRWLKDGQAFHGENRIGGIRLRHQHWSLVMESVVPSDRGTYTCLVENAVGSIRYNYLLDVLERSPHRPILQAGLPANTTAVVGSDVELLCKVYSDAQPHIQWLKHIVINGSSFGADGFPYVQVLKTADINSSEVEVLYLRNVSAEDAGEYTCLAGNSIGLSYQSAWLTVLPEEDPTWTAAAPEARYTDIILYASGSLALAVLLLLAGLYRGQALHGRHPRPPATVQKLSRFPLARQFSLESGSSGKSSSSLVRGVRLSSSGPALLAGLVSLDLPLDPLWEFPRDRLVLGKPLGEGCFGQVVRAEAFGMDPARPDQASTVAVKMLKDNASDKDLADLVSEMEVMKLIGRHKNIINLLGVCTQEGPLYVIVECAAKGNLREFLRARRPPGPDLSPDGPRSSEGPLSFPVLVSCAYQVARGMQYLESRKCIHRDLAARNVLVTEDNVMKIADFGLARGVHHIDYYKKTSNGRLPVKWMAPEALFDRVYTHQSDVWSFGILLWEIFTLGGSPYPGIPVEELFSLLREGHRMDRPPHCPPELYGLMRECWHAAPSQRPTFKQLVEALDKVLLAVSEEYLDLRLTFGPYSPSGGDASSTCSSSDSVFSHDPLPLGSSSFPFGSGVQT
Tyrosine-protein kinase Yes (Homo sapiens), sequence (P07947 2-543 limits assumed): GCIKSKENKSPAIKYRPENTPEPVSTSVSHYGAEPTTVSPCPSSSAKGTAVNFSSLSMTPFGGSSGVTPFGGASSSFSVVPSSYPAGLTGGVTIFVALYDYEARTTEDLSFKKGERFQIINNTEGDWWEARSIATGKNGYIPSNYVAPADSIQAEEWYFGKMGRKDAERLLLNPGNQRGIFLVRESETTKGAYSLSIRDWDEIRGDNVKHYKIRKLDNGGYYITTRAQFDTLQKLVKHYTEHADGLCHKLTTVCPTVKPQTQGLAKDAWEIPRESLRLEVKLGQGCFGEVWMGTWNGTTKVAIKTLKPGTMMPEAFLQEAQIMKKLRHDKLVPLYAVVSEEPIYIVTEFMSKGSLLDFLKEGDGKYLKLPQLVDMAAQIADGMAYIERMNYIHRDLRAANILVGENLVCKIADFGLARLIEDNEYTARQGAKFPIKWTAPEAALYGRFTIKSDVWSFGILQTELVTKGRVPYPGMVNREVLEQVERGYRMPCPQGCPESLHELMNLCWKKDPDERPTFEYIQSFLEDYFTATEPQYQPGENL

## O=C(O)c1ccc(Nc2ncc3c(n2)-c2ccc(Cl)cc2C(c2c(F)cccc2F)=NC3)cc1 [MLN-8054]
[1]
  Activity: 67%
[2]
  Activity: 133%
[3]
  Activity: 115%
[4]
  Activity: 88%
[5]
  Activity: 100%
[6]
  Activity: 104%
[7]
  Activity: 104%
[8]
  Activity: 108%
[9]
  Activity: 114%
[10]
  Activity: 98%
[11]
  Activity: 106%
[12]
  Activity: 109%
[13]
  Activity: 112%
[14]
  Activity: 99%
[15]
  Activity: 105%
[16]
  Activity: 80%
[17]
  Activity: 120%
[18]
  Activity: 92%
[19]
  Activity: 56%
[20]
  concentration at 8 h: 7.4 µM
[21]
  Activity: 103%
[22]
  Activity: 60%
[23]
  Activity: 123%
[24]
  Activity: 20%
Mus musculus [25]
  Activity: 73%
[26]
  Activity: 92%
[27]
  Activity: 123%
[28]
  Activity: 97%
Homo sapiens
  Activity: 94%
PC-3 [29]
  Activity: Active
NCI-H460
  IC50: 110 nM
Mus musculus [30]
  Activity: < 2%
[31]
  inhibition: 76%
[32]
  inhibition: 65%
PC-3 [33]
  Activity: 58.8%
PC-3 [34]
  Activity: 5%
PC-3 [35]
  Activity: 12.9%
[36]
  Activity: 105%
